Measured values reported in ChEMBL document CHEMBL4414571, “Sordarin Diterpene Glycosides with an Unusual 1,3-Dioxolan-4-one Ring from the Zoanthid-Derived Fungus Curvularia hawaiiensis TA26-15” (2019).
≈ marks a conversion by molar mass, not a printed value.

Test system: Candida albicans
Assay: Antifungal activity against Candida albicans ATCC 10231 by NCCLS-protocol based microplate reader analysis
Type: functional
How it was run: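 Broth microdilution per NCCLS. Strains grown on potato dextrose agar; inoculum prepared from broth culture (28 °C, 48 h) and adjusted to 104 mycelial fragments/mL. Compounds from 100 μM DMSO stock were serially diluted in triplicate, spore suspension added to 200 μL final volume. Carbendazim served as positive control. Absorbance read at 492 nm after incubation; MIC calculated.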

| SMILES | MIC [µM] |
| --- | --- |
| CO[C@@H]1[C@@H](C)O[C@@H](OC[C@@]23C[C@@H]4[C@H](C)CC[C@H]4[C@@]4(C=O)C[C@@H]2C=C(C(C)C)[C@@]34C(=O)O)[C@@H](O)[C@@]12OC(=O)[C@H](CCCCCCCC(=O)O)O2 | 3.7 (≈ 2.56 µg/mL) |
| CO[C@@H]1[C@@H](C)O[C@@H](OC[C@@]23C[C@@H]4[C@H](C)CC[C@H]4[C@@]4(C(=O)O)C[C@@H]2C=C(C(C)C)[C@@]34C(=O)O)[C@@H](O)[C@@]12OC(=O)[C@H](CCCCCCCC(=O)O)O2 | 15 (≈ 10.6 µg/mL) |
| COC(=O)CCC[C@@H]1O[C@@]2(OC1=O)[C@H](O)[C@H](OC[C@@]13C[C@@H]4[C@H](C)CC[C@H]4[C@@]4(C=O)C[C@@H]1C=C(C(C)C)[C@@]34C(=O)O)O[C@H](C)[C@H]2OC | 9.8 (≈ 6.36 µg/mL) |
| CC(C)C1=C[C@H]2C[C@]3(C(=O)O)[C@@H]4CC[C@@H](C)[C@H]4C[C@@]2(CO)[C@]13C(=O)O | 24 (≈ 8.36 µg/mL) |
| CO[C@@H]1[C@@H](C)O[C@@H](OC[C@@]23C[C@@H]4[C@H](C)CC[C@H]4[C@@]4(C=O)C[C@@H]2C=C(C(C)C)[C@@]34C(=O)O)[C@@H](O)[C@@]12OC(=O)[C@H](CCCCCC(=O)O)O2 | 8.7 (≈ 5.77 µg/mL) |
| COC(=O)CCCCCCC[C@@H]1O[C@@]2(OC1=O)[C@H](O)[C@H](OC[C@@]13C[C@@H]4[C@H](C)CC[C@H]4[C@@]4(C=O)C[C@@H]1C=C(C(C)C)[C@@]34C(=O)O)O[C@H](C)[C@H]2OC | 2.9 (≈ 2.04 µg/mL) |
| COC(=O)CCCCCCC[C@@H]1O[C@@]2(OC1=O)[C@H](O)[C@H](OC[C@@]13C[C@@H]4[C@H](C)CC[C@H]4[C@@]4(C(=O)O)C[C@@H]1C=C(C(C)C)[C@@]34C(=O)O)O[C@H](C)[C@H]2OC | 13 (≈ 9.37 µg/mL) |
| CO[C@@H]1[C@@H](C)O[C@@H](OC[C@@]23C[C@@H]4[C@H](C)CC[C@H]4[C@@]4(C=O)C[C@@H]2C=C(C(C)C)[C@@]34C(=O)O)[C@@H](O)[C@@]12OC(=O)[C@H](CCCC(=O)O)O2 | 12 (≈ 7.62 µg/mL) |
| CC(C)C1=C[C@H]2C[C@]3(C=O)[C@@H]4CC[C@@H](C)[C@H]4C[C@@]2(CO)[C@]13C(=O)O | 18 (≈ 5.98 µg/mL) |
| COC(=O)Nc1nc2ccccc2[nH]1 [CARBENDAZIM] | 0.16 (≈ 0.0306 µg/mL) |
